This note sets out measurements from ChEMBL document CHEMBL3745671, “Discovery of N-[5-(6-Chloro-3-cyano-1-methyl-1H-indol-2-yl)-pyridin-3-ylmethyl]-ethanesulfonamide, a Cortisol-Sparing CYP11B2 Inhibitor that Lowers Aldosterone in Human Subjects” (J Med Chem, 2015).

Converted amounts (≈) assume the structure as drawn.

Series [1] addresses T1, Cytochrome P450 11B2, mitochondrial (Rattus norvegicus, UniProt P30099).
T1 sequence (P30099 whole entry): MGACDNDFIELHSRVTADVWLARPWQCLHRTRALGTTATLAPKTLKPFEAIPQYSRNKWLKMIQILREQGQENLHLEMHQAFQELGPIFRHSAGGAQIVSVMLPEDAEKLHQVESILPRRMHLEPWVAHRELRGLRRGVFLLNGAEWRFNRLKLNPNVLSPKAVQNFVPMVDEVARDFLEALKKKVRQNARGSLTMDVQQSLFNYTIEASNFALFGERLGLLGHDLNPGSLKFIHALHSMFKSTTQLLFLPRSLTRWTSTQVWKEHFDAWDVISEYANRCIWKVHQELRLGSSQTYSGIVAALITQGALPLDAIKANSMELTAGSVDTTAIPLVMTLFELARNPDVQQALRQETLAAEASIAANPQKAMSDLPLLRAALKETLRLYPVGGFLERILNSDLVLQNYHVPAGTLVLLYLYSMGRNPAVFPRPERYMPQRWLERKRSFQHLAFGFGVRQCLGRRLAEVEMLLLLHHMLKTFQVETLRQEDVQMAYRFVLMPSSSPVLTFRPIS
The series is described as follows: Inhibition of recombinant rat CYP11B2 using 11-deoxycorticosterone as substrate after 2 hrs by scintillation proximity assay. On the technique in general: SPA uses beads or plates that emit light when radiolabelled molecules are held near them.

Series [2] addresses T2, Cytochrome P450 11B2, mitochondrial (Homo sapiens, UniProt P19099).
T2 sequence (P19099 whole entry): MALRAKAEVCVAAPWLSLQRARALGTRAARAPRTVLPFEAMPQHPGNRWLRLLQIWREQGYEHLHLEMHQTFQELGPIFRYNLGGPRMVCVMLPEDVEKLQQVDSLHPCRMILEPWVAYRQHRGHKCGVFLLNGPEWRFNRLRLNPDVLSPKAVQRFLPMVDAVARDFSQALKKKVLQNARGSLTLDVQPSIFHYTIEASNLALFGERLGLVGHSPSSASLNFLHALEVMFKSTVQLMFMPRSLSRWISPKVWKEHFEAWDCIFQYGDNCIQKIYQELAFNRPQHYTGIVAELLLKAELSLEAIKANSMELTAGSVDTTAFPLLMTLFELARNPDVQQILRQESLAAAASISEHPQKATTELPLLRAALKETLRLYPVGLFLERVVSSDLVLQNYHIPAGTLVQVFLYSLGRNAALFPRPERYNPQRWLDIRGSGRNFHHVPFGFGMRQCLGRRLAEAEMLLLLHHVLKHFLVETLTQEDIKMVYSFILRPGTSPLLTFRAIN
The experiment in a line: Inhibition of CYP11B2 in human […] cells assessed as decrease in […] aldosterone secretion after 24 hrs by RIA. It is filed as cell-based.

Series [3] deals with T3, Amine oxidase [flavin-containing] A (Homo sapiens, UniProt P21397).
T3 sequence (P21397 whole entry): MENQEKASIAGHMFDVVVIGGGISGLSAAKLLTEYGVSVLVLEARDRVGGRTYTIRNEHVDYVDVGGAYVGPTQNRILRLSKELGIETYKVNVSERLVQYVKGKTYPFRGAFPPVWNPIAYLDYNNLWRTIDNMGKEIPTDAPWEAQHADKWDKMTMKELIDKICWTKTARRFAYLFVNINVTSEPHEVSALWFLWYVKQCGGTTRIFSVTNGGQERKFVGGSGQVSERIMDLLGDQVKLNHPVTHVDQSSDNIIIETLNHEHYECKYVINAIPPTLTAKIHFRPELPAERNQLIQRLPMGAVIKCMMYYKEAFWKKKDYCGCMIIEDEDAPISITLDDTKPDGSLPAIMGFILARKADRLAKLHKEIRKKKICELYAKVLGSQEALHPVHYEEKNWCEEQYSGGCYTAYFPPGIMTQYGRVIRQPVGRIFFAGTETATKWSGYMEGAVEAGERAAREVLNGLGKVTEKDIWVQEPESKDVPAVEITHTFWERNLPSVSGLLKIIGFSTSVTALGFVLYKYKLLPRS
The series is described as follows: Inhibition of MAO-A (unknown origin).

The target of series [4] is T4, CYP19 (aromatase) (Homo sapiens, UniProt P11511).
T4 sequence (P11511 whole entry): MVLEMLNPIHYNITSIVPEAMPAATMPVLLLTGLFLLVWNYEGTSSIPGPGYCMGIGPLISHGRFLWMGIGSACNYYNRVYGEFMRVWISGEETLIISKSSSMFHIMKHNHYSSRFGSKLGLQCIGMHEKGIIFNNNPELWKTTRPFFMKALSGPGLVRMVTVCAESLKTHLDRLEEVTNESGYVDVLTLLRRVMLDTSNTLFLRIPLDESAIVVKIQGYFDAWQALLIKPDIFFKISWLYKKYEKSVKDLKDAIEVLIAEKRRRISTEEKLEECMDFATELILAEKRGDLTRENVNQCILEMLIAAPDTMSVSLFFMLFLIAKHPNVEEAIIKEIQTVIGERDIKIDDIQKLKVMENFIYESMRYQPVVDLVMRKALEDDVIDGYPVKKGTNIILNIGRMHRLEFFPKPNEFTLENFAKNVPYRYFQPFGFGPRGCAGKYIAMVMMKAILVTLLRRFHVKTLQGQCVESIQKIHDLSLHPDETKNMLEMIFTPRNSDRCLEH
The experiment in a line: Inhibition of human CYP19 at 10 uM preincubated for 10 mins with NADPH followed by protein addition measured after 90 mins by fluorometric analysis.

A short description of series [5]: Half life in rat liver microsomes after 30 mins by LC/MS/MS analysis. It is filed as ADME.
The species entered for series [6] is Homo sapiens. The series is described as follows: Selectivity ratio of IC50 for human recombinant CYP11B1 to IC50 for human recombinant CYP11B2.
The target of series [7] is T2, Cytochrome P450 11B2, mitochondrial. The experiment in a line: Inhibition of human recombinant CYP11B2 using 11-deoxycorticosterone as substrate after 2 hrs by scintillation proximity assay.
Series [8] is described as follows: Half life in human liver microsomes after 30 mins by LC/MS/MS analysis. The format is ADME.
The nature of series [9]: Equilibrium solubility of the compound in buffer at pH 6.8. The format is physicochemical. In outline:
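Equilibrium solubility measured in buffer at pH 6.8.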

Series [10] is described as follows: AUC (0 to 24 hrs) in Sprague-Dawley rat at 1 mg/kg, po. Conditions: in vivo; call rule not given here.
Series [11] is described as follows: Oral bioavailability in continuous angiotensin 2 infusion Sprague-Dawley rat model at 3 mg/kg. Conditions: in vivo. The format is ADME, organism-based. In outline: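 Male Sprague Dawley rats, 200–300 g. IV: 0.3 mg/1 mL/kg (free base) slow injection via jugular vein, n=2. Oral gavage at 1 mg/5 mL/kg or 3 mg/5 mL/kg in solution, n=3. Jugular catheter blood at 5 min (iv only), 0.25–8 h into EDTA; plasma after protein precipitation with acetonitrile containing internal standard, HPLC-MS; noncompartmental parameters.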

Series [12] in a line: Inhibition of CYP11B2 in cynomolgus monkey adrenal homogenates assessed as inhibition of aldosterone secretion. The format is tissue-based, Macaca fascicularis. In outline: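 Cynomolgus monkey adrenal homogenates, with 11-DOC as substrate; aldosterone secretion inhibition determined as IC50.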
Series [13] can be described thus: Half life in continuous angiotensin 2 infusion Sprague-Dawley rat model at 3 mg/kg, po and 1 mg/kg, iv. It is filed as ADME, organism-based. Conditions: in vivo.
Series [14] is filed under the species Macaca fascicularis. The series is described as follows: Selectivity ratio of IC50 for cynomolgus monkey CYP11B1 to IC50 for cynomolgus monkey CYP11B2. In outline: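 Adrenal homogenates from cynomolgus monkey (Macaca fascicularis) served as the enzyme source, with 11-DOC as substrate. CYP11B2 activity was read as aldosterone production and CYP11B1 activity as cortisol production. The value is the CYP11B1 IC50 divided by the CYP11B2 IC50.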

A short description of series [15]: Clearance in continuous angiotensin-2 infusion Sprague-Dawley rat model at 3 mg/kg, po and 1 mg/kg, iv. The format is ADME, organism-based. Conditions: in vivo.

Consider `Cn1c(-c2cccnc2)c(C#N)c2ccc(Cl)cc21`, for which the 50% inhibitory concentration (IC50) in series [1] worked out at 8000 nM; in [2], 4 nM; in series [3], 210 nM; in series [7], 2.5 nM. This compound also registered an inhibition at 1.5 h, 10 µM in [4] of 47%. Further, the half-life in series [5] amounted to 47 min; in [8] it was 259 min. Also, in series [6], the Ratio IC50 is 43.

`Cc1c(-c2cccnc2)n(C)c2ccccc12`: the concentration for half-maximal inhibition (IC50) in series [2] was determined as 9 nM; in series [7], 1.4 nM. This compound registered an inhibition at 1.5 h, 10 µM in [4] of 91%. The values for the half-life in [5] and in series [8] were 5 min and 12 min, respectively. Further, the Ratio IC50 in series [6] is 38.

As for `CCS(=O)(=O)Nc1cncc(-c2c(C#N)c3ccccc3n2C)c1`, the IC50 in [2] was found to be 380 nM.

For the compound `CCS(=O)(=O)NCc1cncc(-c2cc3ccc(Cl)nc3n2C)c1`, the IC50 in [2] worked out at 7 nM; in [12] it was 6 nM; in series [7] it was 1.1 nM. The solubility (thermodynamic) in [9] stood at 450 µM (≈ 164 µg/mL). Besides, the AUC(0-t) at 24 h in [10] was 0.75 µM·h. The same compound came in with a bioavailability in series [11] of 100%. The inhibition at 1.5 h, 10 µM in series [4] worked out at 11%. Also, the half-life was 40 min in [5], 24 min in series [13] and 21 min in series [8]. The Ratio IC50 in series [6] was 86; in series [14], 99. For the same compound, in [15], the clearance turned out to be 68 mL/min/kg.

Turning to `Cc1c(-c2cccnc2)[nH]c2ccccc12`, the results for the IC50 in series [1], in series [2] and in [7] were 3900 nM, 21 nM and 3 nM, respectively. The inhibition at 1.5 h, 10 µM in [4] is 94%. Besides, the Ratio IC50 in series [6] was determined as 27.

In the case of `CCS(=O)(=O)Nc1cncc(-c2c(C#N)c3ccc(Cl)cc3n2C)c1`, the values for the IC50 in series [1], in series [2] and in series [7] were 53100 nM, 13 nM and 11 nM, respectively. Besides, the “inhibition (INH)” value in [3] (human) is on record as “Not Active”. The compound also gave an inhibition at 1.5 h, 10 µM in [4] of 15%. In addition, the half-life in series [5] is 176 min; in [8] it was above 400 min. In addition, the Ratio IC50 came out at 43 in series [6] and 636 in series [14].

With `CCS(=O)(=O)NCc1cncc(-c2cc3cnc(Cl)cc3n2C)c1`, the IC50 in series [2] came out at 169 nM; in [7] it was 22 nM. For the same compound, in series [6], the Ratio IC50 worked out at 21.

As for `Cn1c(-c2cccnc2)c(C#N)c2ccccc21`, the concentration for half-maximal inhibition (IC50) came to 10900 nM in series [1], 90 nM in series [2], 9 nM in series [12] and 11 nM in [7]. Moreover, in [4], the inhibition at 1.5 h, 10 µM was determined as 58%. Besides, the half-life stood at 30 min in series [5] and 10 min in series [8]. Further, the results for the Ratio IC50 in [6] and in series [14] were 56 and 396, respectively.

`CN(C)S(=O)(=O)Oc1cncc(-c2c(C#N)c3ccccc3n2C)c1`: the IC50 in series [1] is 2000 nM; in series [2], 39 nM; in [3], above 10000 nM; in series [7] it was 2 nM. The inhibition at 1.5 h, 10 µM in series [4] came to 27%. Moreover, the half-life in series [5] worked out at 1 min; in series [8], 3 min. In addition, the Ratio IC50 in [6] is 103.

By IC50 is commonly meant the concentration that gives 50% inhibition. What is called inhibition is the share of the control response that was lost under treatment. By half-life is commonly meant how long it takes for the measured level to halve. What is called thermodynamic solubility is solubility found after equilibrating the solid with the medium. One may read the AUC(0-t) as the area under the concentration-time curve up to a stated or last time point. Usually bioavailability stands for dose-corrected exposure relative to a reference, in per cent.
